# From publication PMC4872389 (The American journal of Chinese medicine, 2016)
# Legend:
# [1] = rat, in vivo; cited from earlier work
# [2] = Plasma and tissue D, DA, DOH after sub-chronic dietary AGN exposure; type: in vivo, male C57BL/6J mice; details: for Terminal-bleed plasma level by HPLC-UV: 0.5% and 1% AGN diet, 6 weeks, all but one mouse; for concentration at 6 weeks: male, C57BL/6J, mouse, oral
# Summary of the method: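 Male C57BL/6J mice, 6 weeks old, 10 per group, were fed AIN-93M diet containing 0.5% or 1% (w/w) AGN extract ad libitum for 6 weeks. Terminal plasma was taken by cardiac puncture (heparin) under anesthesia, 1–4 pm. Tissues were homogenized in 4 volumes of water. Samples were extracted with ethyl acetate and analyzed by HPLC-UV, with D and DA quantitated together. Values are mean ± SE, n=5.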
# [3] = Plasma and tissue D, DA, DOH after a single gavage dose of D/DA; type: in vivo, male C57BL/6 mice
# Summary of the method: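 Male C57BL/6 mice, 6–7 weeks old, 5 per group, got one gastric gavage of 3 mg D/DA (1.8 mg D + 1.2 mg DA) in 0.3 mL of 10% ethanol/20% PEG400/3.3% Tween80/66.7% USP 5% dextrose. Plasma (cardiac puncture, heparin) and tissues were collected at time points over 24 h. Water homogenates (ice bath) were extracted with ethyl acetate. Analysis was HPLC-UV, except prostate by UHPLC-MS/MS.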
# [4] = system: cytochrome p450 (Cyp); details: orally administered general Cyp inhibitor; ref Zhang et al., 2015b; cited from earlier work
# [5] = Plasma, tissue and urine pyranocoumarins after repeated i.p. AGN; type: in vivo, CD-1 mice; details: 3 h after last i.p. injection of AGN
# Summary of the method: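 CD-1 mice, 8–10 weeks old, 6 per sex per group, were kept on AIN-93M diet. They received i.p. vehicle or AGN extract at 100, 200 or 300 mg/kg in 0.3 mL, six days/week for 4 weeks, with dose adjusted weekly to body weight. Blood and organs were taken 3 h after the last injection. Extracts were made with ethyl acetate and analyzed by HPLC-UV; n=4~6 per dose group.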
# [6] = adipose, single gavage 3 mg D/DA
# [7] = kidney, single gavage 3 mg D/DA
# [8] = male, C57BL/6, mouse, plasma, po, 3 mg
# [9] = prostate, single gavage 3 mg D/DA
"Cmax [3, 6] [µmol/kg]","Cmax ([3]; brain, single gavage 3 mg D/DA) [µmol/kg]","Cmax [3, 7] [µmol/kg]","Cmax ([3]; liver, single gavage 3 mg D/DA) [µmol/kg]","Cmax ([3]; lung, single gavage 3 mg D/DA) [µmol/kg]","Cmax [3, 8] [µM]","Tmax ([3]; male, C57BL/6, mouse, po, 3 mg) [h]","Cmax [3, 9] [µmol/kg]",concentration at 6 weeks ([2]; brain) [µM],concentration at 6 weeks ([2]; kidney) [µM],concentration at 6 weeks ([2]; liver) [µM],concentration at 6 weeks ([2]; lung) [µM],"concentration at 6 weeks ([2]; plasma, 0.5 % AGN in diet) [µM]","concentration at 6 weeks ([2]; plasma, 1 % AGN in diet) [µM]",concentration at 6 weeks ([2]; prostate) [µM],"Content in liver, lung, kidney and brain relative to plasma [5]",Structure (SMILES),Reported safe dose [1] [mg D/kg],Terminal-bleed plasma level by HPLC-UV [2],Increase of prostate retention on blocking Cyp activities [4]
7.26,1.78,5.51,2.95,3.13,0.76,1,14.80,,,,,,,,,"C/C=C(/C)C(=O)O[C@H]1Cc2cc3ccc(=O)oc3cc2OC1(C)C [DA, decursinol angelate]",,below limit of detection,2 orders of magnitude
28.5,23.3,50.4,47.8,31.6,39.8,1,46.4,2.97,14.4,41.1,3.33,0.99 ± 0.11,2.44 ± 0.52,12.8,lower than its plasma level,"CC1(C)Oc2cc3oc(=O)ccc3cc2C[C@@H]1O [DOH, decursinol]",,,

Structure (SMILES),"Cmax [3, 6] [µmol/kg]","Cmax ([3]; brain, single gavage 3 mg D/DA) [µmol/kg]","Cmax [3, 7] [µmol/kg]","Cmax ([3]; liver, single gavage 3 mg D/DA) [µmol/kg]","Cmax ([3]; lung, single gavage 3 mg D/DA) [µmol/kg]","Cmax [3, 8] [µM]","Tmax ([3]; male, C57BL/6, mouse, po, 3 mg) [h]","Cmax [3, 9] [µmol/kg]",concentration at 6 weeks ([2]; brain) [µM],concentration at 6 weeks ([2]; kidney) [µM],concentration at 6 weeks ([2]; liver) [µM],concentration at 6 weeks ([2]; lung) [µM],"concentration at 6 weeks ([2]; plasma, 0.5 % AGN in diet) [µM]","concentration at 6 weeks ([2]; plasma, 1 % AGN in diet) [µM]",concentration at 6 weeks ([2]; prostate) [µM],"Content in liver, lung, kidney and brain relative to plasma [5]",Reported safe dose [1] [mg D/kg],Terminal-bleed plasma level by HPLC-UV [2],Increase of prostate retention on blocking Cyp activities [4]
"CC(C)=CC(=O)O[C@H]1Cc2cc3ccc(=O)oc3cc2OC1(C)C [D, decursin]",1.75,1.00,0.42,0.38,0,0.38,1,4.90,,,,,,,,,250,below limit of detection,2 orders of magnitude
